{"source": "ChEMBL document CHEMBL1134361", "about": "“C-Isoprenylation of flavonoids enhances binding affinity toward P-glycoprotein and modulation of cancer cell chemoresistance” (J Med Chem, 2001)", "key": {"[1]": {"assay": "Hydrophobicity index was determined in C18 reverse phase silica gel 20 * 20 cm plates in methanol:water (8:2).", "type": "ADME"}, "[2]": {"assay": "Effect of Chrysin Alkylation on the Binding to PgP Cytosolic Domain.", "type": "ADME", "outline": "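Recombinant Pgp C-terminal cytosolic domain NBD2 (0.5 µM) in 20 mM potassium phosphate pH 6.8 with 0.5 M NaCl, 20% glycerol and 0.01% heptylcarbamoyl glucoside, 25 °C. Ligand titrated in aliquots up to 20 µM. Tryptophan fluorescence (ex 295 nm, em 310–360 nm) integrated; inner-filter corrected with N-acetyltryptophanamide. Curve fit gave KD and percent maximal quenching.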"}, "[3]": {"assay": "Partition coefficient (logP)", "type": "physicochemical", "details": "octanol/water", "outline": "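Log P estimated by extrapolation from a log P vs R_M calibration curve built with quercetine and platanetine data.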"}, "K562": {"system": "K562", "assay": "Relative daunomycin accumulation was determined in PgP-positive leukemic K562/R7 cells with daunomycin at a concentration of 10 uM", "type": "functional, Homo sapiens", "outline": "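K562/R7 human leukemic cells with high Pgp (1 million/mL RPMI 1640) incubated 1 h at 37 °C with 10 µM daunomycin (final), with or without 10 µM modulator. Cells washed three times in ice-cold PBS, kept on ice, intracellular drug fluorescence read by flow cytometry. Fluorescence shift expressed relative to that of 2 µM cyclosporin A reference. Duplicates, at least three experiments.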"}, "[4]": {"assay": "Direct binding to PgP recombinant cytosolic domain was measured by percent maximal quenching of the intrinsic fluorescence.", "type": "ADME", "details": "cytosol", "outline": "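Recombinant C-terminal cytosolic NBD2 of Pgp at 0.5 µM in 20 mM potassium phosphate pH 6.8 with 0.5 M NaCl, 20% glycerol and 0.01% heptylcarbamoyl glucopyranoside detergent, 25 °C. Excitation at 295 nm, emission scanned 310–360 nm and integrated, buffer-corrected. Ligand added stepwise up to 20 µM. Inner-filter correction used N-acetyltryptophanamide. Curve fitting gave K_D and percent maximal quenching.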"}}, "data": [{"smiles": "CC(C)Oc1cc2oc(-c3ccccc3)cc(=O)c2c(O)c1C(C)C", "values": [{"measurement": "Hydrophobicity index", "setting": "[1]", "result": 1.248}, {"measurement": "Kd", "setting": "[2]", "result": 280, "unit": "nM"}, {"measurement": "logP", "setting": "[3]", "result": 6.6}, {"measurement": "Relative daunomycin accumulation", "setting": "K562", "result": 0.29}, {"measurement": "Delta Fmax", "setting": "[4]", "result": 44.5, "unit": "%"}]}, {"smiles": "CC(C)Oc1cc(O)c2c(=O)cc(-c3ccccc3)oc2c1", "values": [{"measurement": "Hydrophobicity index", "setting": "[1]", "result": 0.898}, {"measurement": "Kd", "setting": "[2]", "result": 1320, "unit": "nM"}, {"measurement": "logP", "setting": "[3]", "result": 6.24}, {"measurement": "Relative daunomycin accumulation", "setting": "K562", "result": 0.3}, {"measurement": "Delta Fmax", "setting": "[4]", "result": 53.2, "unit": "%"}]}, {"smiles": "O=c1cc(-c2ccccc2)oc2cc(O)cc(O)c12", "note": "[CHRYSIN]", "values": [{"measurement": "Hydrophobicity index", "setting": "[1]", "result": 0.358}, {"measurement": "Kd", "setting": "[2]", "result": 13100, "unit": "nM"}, {"measurement": "logP", "setting": "[3]", "result": 5.7}, {"measurement": "Relative daunomycin accumulation", "setting": "K562", "result": 0.2}, {"measurement": "Delta Fmax", "setting": "[4]", "result": 94.6, "unit": "%"}]}, {"smiles": "CC(C)=CCc1c(O)cc(O)c2c(=O)cc(-c3ccccc3)oc12", "values": [{"measurement": "Hydrophobicity index", "setting": "[1]", "result": 0.853}, {"measurement": "Kd", "setting": "[2]", "result": 280, "unit": "nM"}, {"measurement": "logP", "setting": "[3]", "result": 6.2}, {"measurement": "Relative daunomycin accumulation", "setting": "K562", "result": 1.52}, {"measurement": "Delta Fmax", "setting": "[4]", "result": 81, "unit": "%"}]}, {"smiles": "O=c1cc(-c2ccccc2)oc2c(Cc3ccccc3)c(O)cc(O)c12", "values": [{"measurement": "Hydrophobicity index", "setting": "[1]", "result": 0.754}, {"measurement": "Kd", "setting": "[2]", "result": 990, "unit": "nM"}, {"measurement": "logP", "setting": "[3]", "result": 6.1}, {"measurement": "Relative daunomycin accumulation", "setting": "K562", "result": 0.25}, {"measurement": "Delta Fmax", "setting": "[4]", "result": 99.1, "unit": "%"}]}, {"smiles": "CC(C)c1c(O)cc2oc(-c3ccccc3)cc(=O)c2c1O", "values": [{"measurement": "Hydrophobicity index", "setting": "[1]", "result": 0.608}, {"measurement": "Kd", "setting": "[2]", "result": 210, "unit": "nM"}, {"measurement": "logP", "setting": "[3]", "result": 5.95}, {"measurement": "Relative daunomycin accumulation", "setting": "K562", "result": 0.24}, {"measurement": "Delta Fmax", "setting": "[4]", "result": 39, "unit": "%"}]}, {"smiles": "Cc1c(O)cc2oc(-c3ccccc3)cc(=O)c2c1O", "values": [{"measurement": "Hydrophobicity index", "setting": "[1]", "result": 0.512}, {"measurement": "Kd", "setting": "[2]", "result": 3100, "unit": "nM"}, {"measurement": "logP", "setting": "[3]", "result": 5.85}, {"measurement": "Relative daunomycin accumulation", "setting": "K562", "result": 0.2}, {"measurement": "Delta Fmax", "setting": "[4]", "result": 46.6, "unit": "%"}]}, {"smiles": "CC(C)=CCC/C(C)=C\\Cc1c(O)cc2oc(-c3ccccc3)cc(=O)c2c1O", "values": [{"measurement": "Hydrophobicity index", "setting": "[1]", "result": 1.288}, {"measurement": "Kd", "setting": "[2]", "result": 45, "unit": "nM"}, {"measurement": "logP", "setting": "[3]", "result": 6.64}, {"measurement": "Relative daunomycin accumulation", "setting": "K562", "result": 0.81}, {"measurement": "Delta Fmax", "setting": "[4]", "result": 48.2, "unit": "%"}]}, {"smiles": "COc1cc2oc(-c3ccccc3)cc(=O)c2c(O)c1C", "values": [{"measurement": "Hydrophobicity index", "setting": "[1]", "result": 0.842}, {"measurement": "Kd", "setting": "[2]", "result": 1300, "unit": "nM"}, {"measurement": "logP", "setting": "[3]", "result": 6.18}, {"measurement": "Relative daunomycin accumulation", "setting": "K562", "result": 0.3}, {"measurement": "Delta Fmax", "setting": "[4]", "result": 57.3, "unit": "%"}]}, {"smiles": "CC(C)=CCc1c(O)c(CC=C(C)C)c2oc(-c3ccccc3)cc(=O)c2c1O", "values": [{"measurement": "Hydrophobicity index", "setting": "[1]", "result": 1.296}, {"measurement": "Kd", "setting": "[2]", "result": 15, "unit": "nM"}, {"measurement": "logP", "setting": "[3]", "result": 6.56}, {"measurement": "Relative daunomycin accumulation", "setting": "K562", "result": 0.84}, {"measurement": "Delta Fmax", "setting": "[4]", "result": 21.5, "unit": "%"}]}, {"smiles": "CC(C)Oc1c(C(C)C)c(O)c2c(=O)cc(-c3ccccc3)oc2c1C(C)C", "values": [{"measurement": "Hydrophobicity index", "setting": "[1]", "result": 1.479}, {"measurement": "Kd", "setting": "[2]", "result": 33, "unit": "nM"}, {"measurement": "logP", "setting": "[3]", "result": 6.84}, {"measurement": "Relative daunomycin accumulation", "setting": "K562", "result": 0.29}, {"measurement": "Delta Fmax", "setting": "[4]", "result": 38.4, "unit": "%"}]}, {"smiles": "COc1cc(O)c2c(=O)cc(-c3ccccc3)oc2c1", "note": "[TECHTOCHRYSIN]", "values": [{"measurement": "Hydrophobicity index", "setting": "[1]", "result": 0.719}, {"measurement": "Kd", "setting": "[2]", "result": 6300, "unit": "nM"}, {"measurement": "logP", "setting": "[3]", "result": 6.06}, {"measurement": "Relative daunomycin accumulation", "setting": "K562", "result": 0.23}, {"measurement": "Delta Fmax", "setting": "[4]", "result": 68.1, "unit": "%"}]}, {"smiles": "CC(C)=CCC/C(C)=C\\Cc1c(O)cc(O)c2c(=O)cc(-c3ccccc3)oc12", "values": [{"measurement": "Hydrophobicity index", "setting": "[1]", "result": 1.35}, {"measurement": "Kd", "setting": "[2]", "result": 25, "unit": "nM"}, {"measurement": "logP", "setting": "[3]", "result": 6.71}, {"measurement": "Relative daunomycin accumulation", "setting": "K562", "result": 0.9}, {"measurement": "Delta Fmax", "setting": "[4]", "result": 67, "unit": "%"}]}, {"smiles": "O=c1cc(-c2ccccc2)oc2cc(OCc3ccccc3)cc(O)c12", "values": [{"measurement": "Hydrophobicity index", "setting": "[1]", "result": 1.076}, {"measurement": "Kd", "setting": "[2]", "result": 68, "unit": "nM"}, {"measurement": "logP", "setting": "[3]", "result": 6.42}, {"measurement": "Relative daunomycin accumulation", "setting": "K562", "result": 0.27}, {"measurement": "Delta Fmax", "setting": "[4]", "result": 29.3, "unit": "%"}]}, {"smiles": "CC(C)=CCc1c(O)cc2oc(-c3ccccc3)cc(=O)c2c1O", "values": [{"measurement": "Hydrophobicity index", "setting": "[1]", "result": 0.812}, {"measurement": "Kd", "setting": "[2]", "result": 300, "unit": "nM"}, {"measurement": "logP", "setting": "[3]", "result": 6.15}, {"measurement": "Relative daunomycin accumulation", "setting": "K562", "result": 0.83}, {"measurement": "Delta Fmax", "setting": "[4]", "result": 83.4, "unit": "%"}]}, {"smiles": "O=c1cc(-c2ccccc2)oc2cc(O)c(Cc3ccccc3)c(O)c12", "values": [{"measurement": "Hydrophobicity index", "setting": "[1]", "result": 0.754}, {"measurement": "Kd", "setting": "[2]", "result": 340, "unit": "nM"}, {"measurement": "logP", "setting": "[3]", "result": 6.1}, {"measurement": "Relative daunomycin accumulation", "setting": "K562", "result": 0.09}, {"measurement": "Delta Fmax", "setting": "[4]", "result": 72.4, "unit": "%"}]}, {"smiles": "O=c1cc(-c2ccccc2)oc2c(Cc3ccccc3)c(O)c(Cc3ccccc3)c(O)c12", "values": [{"measurement": "Hydrophobicity index", "setting": "[1]", "result": 1.06}, {"measurement": "Kd", "setting": "[2]", "result": 36, "unit": "nM"}, {"measurement": "logP", "setting": "[3]", "result": 6.41}, {"measurement": "Relative daunomycin accumulation", "setting": "K562", "result": 0.39}, {"measurement": "Delta Fmax", "setting": "[4]", "result": 40.9, "unit": "%"}]}]}
